Laboratory results as given in ChEMBL document CHEMBL1156205, “Synthesis and antibacterial activity of new 9-O-arylpropenyloxime ketolides” (2010).
Converted amounts (≈) assume the structure as drawn.

What was measured:
Format in all cases: functional
[1] = tested on: Streptococcus pneumoniae; experiment: Antibacterial activity against penicillin intermediate-resistant Streptococcus pneumoniae isolate I1 by agar dilution method
In short: (§1)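 MIC determined by agar dilution on Mueller–Hinton agar against clinically isolated penicillin-intermediate-resistant S. pneumoniae.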

[2] = tested on: Staphylococcus aureus; experiment: Antibacterial activity against methicillin-susceptible Staphylococcus aureus ATCC 29213 by agar dilution method
In short: (§2)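 MIC determined by agar dilution on Mueller–Hinton agar against reference strains.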

[3] = tested on: Staphylococcus aureus; experiment: Antibacterial activity against methicillin-resistant Staphylococcus aureus 1 by agar dilution method
In short: (§3)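 MIC determined by agar dilution on Mueller–Hinton agar against clinical strains of methicillin-resistant S. aureus.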

[4] = tested on: Staphylococcus aureus; experiment: Antibacterial activity against methicillin-resistant Staphylococcus aureus 2 by agar dilution method; in short: as §3
[5] = tested on: Staphylococcus aureus; experiment: Antibacterial activity against methicillin-resistant Staphylococcus aureus 3 by agar dilution method; in short: as §3
[6] = tested on: Staphylococcus aureus; experiment: Antibacterial activity against methicillin-susceptible Staphylococcus aureus isolate 1 by agar dilution method
In short: (§4)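 MIC determined by agar dilution on Mueller–Hinton agar against clinically isolated methicillin-susceptible S. aureus.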

[7] = tested on: Staphylococcus aureus; experiment: Antibacterial activity against methicillin-susceptible Staphylococcus aureus isolate 2 by agar dilution method; in short: as §4
[8] = tested on: Staphylococcus aureus; experiment: Antibacterial activity against methicillin-susceptible Staphylococcus aureus isolate 3 by agar dilution method; in short: as §4
[9] = tested on: Streptococcus pneumoniae; experiment: Antibacterial activity against Streptococcus pneumoniae ATCC 49619 by agar dilution method; settings: ATCC49619; in short: as §2
[10] = tested on: Streptococcus pneumoniae; experiment: Antibacterial activity against penicillin intermediate-resistant Streptococcus pneumoniae isolate I2 by agar dilution method; in short: as §1
[11] = tested on: Streptococcus pneumoniae; experiment: Antibacterial activity against penicillin intermediate-resistant Streptococcus pneumoniae isolate I3 by agar dilution method; in short: as §1
[12] = tested on: Streptococcus pneumoniae; experiment: Antibacterial activity against penicillin-susceptible Streptococcus pneumoniae isolate S1 by agar dilution method
In short: (§5)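 MIC measured by agar dilution on Mueller–Hinton agar. Strains were a reference culture and clinically isolated strains. The pneumococcal isolates were penicillin-susceptible clinical isolates.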

[13] = tested on: Streptococcus pneumoniae; experiment: Antibacterial activity against penicillin-susceptible Streptococcus pneumoniae isolate S2 by agar dilution method; in short: as §5
[14] = tested on: Streptococcus pyogenes; experiment: Antibacterial activity against Streptococcus pyogenes ATCC 8668 by agar dilution method; in short: as §5
[15] = tested on: Streptococcus pyogenes; experiment: Antibacterial activity against Streptococcus pyogenes isolate 1 by agar dilution method; in short: as §5
[16] = tested on: Streptococcus pyogenes; experiment: Antibacterial activity against Streptococcus pyogenes isolate 2 by agar dilution method; in short: as §5
[17] = tested on: Streptococcus pyogenes; experiment: Antibacterial activity against Streptococcus pyogenes isolate 3 by agar dilution method; in short: as §5

Structure (SMILES) | MIC [1] | MIC [2] | MIC [3] | MIC [4] | MIC [5] | MIC [6] | MIC [7] | MIC [8] | MIC [9] | MIC [10] | MIC [11] | MIC [12] | MIC [13] | MIC [14] | MIC [15] | MIC [16] | MIC [17]
CC[C@H]1OC(=O)[C@H](C)C(=O)[C@H](C)[C@@H](O[C@@H]2O[C@H](C)C[C@H](N(C)C)[C@H]2O)[C@](C)(OC)C[C@@H](C)/C(=N\OC/C=C/c2cccc(OC)c2)[C@H](C)[C@@H](O)[C@]1(C)O | 64 µg/mL (≈ 85.5 µM) | 2 µg/mL (≈ 2.67 µM) | 128 µg/mL (≈ 171 µM) | 128 µg/mL (≈ 171 µM) | 2 µg/mL (≈ 2.67 µM) | 2 µg/mL (≈ 2.67 µM) | 2 µg/mL (≈ 2.67 µM) | 2 µg/mL (≈ 2.67 µM) | 1 µg/mL (≈ 1.34 µM) | 1 µg/mL (≈ 1.34 µM) | 64 µg/mL (≈ 85.5 µM) | 0.25 µg/mL (≈ 0.334 µM) | 0.25 µg/mL (≈ 0.334 µM) | 1 µg/mL (≈ 1.34 µM) | 0.25 µg/mL (≈ 0.334 µM) | 1 µg/mL (≈ 1.34 µM) | 1 µg/mL (≈ 1.34 µM)
CC[C@H]1OC(=O)[C@H](C)C(=O)[C@H](C)[C@@H](O[C@@H]2O[C@H](C)C[C@H](N(C)C)[C@H]2O)[C@](C)(OC)C[C@@H](C)/C(=N\OC/C=C/c2ccc(OC)c(OC)c2)[C@H](C)[C@@H](O)[C@]1(C)O | 32 µg/mL (≈ 41.1 µM) | 1 µg/mL (≈ 1.28 µM) | 128 µg/mL (≈ 164 µM) | 128 µg/mL (≈ 164 µM) | 1 µg/mL (≈ 1.28 µM) | 0.5 µg/mL (≈ 0.642 µM) | 1 µg/mL (≈ 1.28 µM) | 1 µg/mL (≈ 1.28 µM) | 0.25 µg/mL (≈ 0.321 µM) | 0.5 µg/mL (≈ 0.642 µM) | 0.5 µg/mL (≈ 0.642 µM) | 0.06 µg/mL (≈ 0.077 µM) | 0.06 µg/mL (≈ 0.077 µM) | 0.25 µg/mL (≈ 0.321 µM) | 0.06 µg/mL (≈ 0.077 µM) | 0.25 µg/mL (≈ 0.321 µM) | 0.25 µg/mL (≈ 0.321 µM)
CC[C@H]1OC(=O)[C@H](C)C(=O)[C@H](C)[C@@H](O[C@@H]2O[C@H](C)C[C@H](N(C)C)[C@H]2O)[C@](C)(OC)C[C@@H](C)/C(=N\OC/C=C/c2cccnc2)[C@H](C)[C@@H](O)[C@]1(C)O | 64 µg/mL (≈ 88.9 µM) | 0.5 µg/mL (≈ 0.695 µM) | 128 µg/mL (≈ 178 µM) | 128 µg/mL (≈ 178 µM) | 0.5 µg/mL (≈ 0.695 µM) | 0.25 µg/mL (≈ 0.347 µM) | 0.25 µg/mL (≈ 0.347 µM) | 0.25 µg/mL (≈ 0.347 µM) | 0.125 µg/mL (≈ 0.174 µM) | 0.25 µg/mL (≈ 0.347 µM) | 0.06 µg/mL (≈ 0.0833 µM) | 0.06 µg/mL (≈ 0.0833 µM) | 0.06 µg/mL (≈ 0.0833 µM) | 0.25 µg/mL (≈ 0.347 µM) | 0.06 µg/mL (≈ 0.0833 µM) | 0.06 µg/mL (≈ 0.0833 µM) | 0.06 µg/mL (≈ 0.0833 µM)
CC[C@H]1OC(=O)[C@H](C)C(=O)[C@H](C)[C@@H](O[C@@H]2O[C@H](C)C[C@H](N(C)C)[C@H]2O)[C@](C)(OC)C[C@@H](C)/C(=N\OC/C=C/c2cncc3ccccc23)[C@H](C)[C@@H](O)[C@]1(C)O | 32 µg/mL (≈ 41.6 µM) | 1 µg/mL (≈ 1.3 µM) | 128 µg/mL (≈ 166 µM) | 128 µg/mL (≈ 166 µM) | 0.5 µg/mL (≈ 0.649 µM) | 1 µg/mL (≈ 1.3 µM) | 0.5 µg/mL (≈ 0.649 µM) | 0.5 µg/mL (≈ 0.649 µM) | 0.25 µg/mL (≈ 0.325 µM) | 0.5 µg/mL (≈ 0.649 µM) | 1 µg/mL (≈ 1.3 µM) | 0.25 µg/mL (≈ 0.325 µM) | 0.25 µg/mL (≈ 0.325 µM) | 0.25 µg/mL (≈ 0.325 µM) | 0.06 µg/mL (≈ 0.0779 µM) | 0.25 µg/mL (≈ 0.325 µM) | 0.25 µg/mL (≈ 0.325 µM)
CC[C@H]1OC(=O)[C@H](C)C(=O)[C@H](C)[C@@H](O[C@@H]2O[C@H](C)C[C@H](N(C)C)[C@H]2O)[C@](C)(OC)C[C@@H](C)/C(=N\OC/C=C/c2cncnc2)[C@H](C)[C@@H](O)[C@]1(C)O | 128 µg/mL (≈ 178 µM) | 0.5 µg/mL (≈ 0.694 µM) | 128 µg/mL (≈ 178 µM) | 128 µg/mL (≈ 178 µM) | 0.5 µg/mL (≈ 0.694 µM) | 0.5 µg/mL (≈ 0.694 µM) | 0.5 µg/mL (≈ 0.694 µM) | 0.5 µg/mL (≈ 0.694 µM) | 0.25 µg/mL (≈ 0.347 µM) | 0.5 µg/mL (≈ 0.694 µM) | 1 µg/mL (≈ 1.39 µM) | 0.125 µg/mL (≈ 0.173 µM) | 0.125 µg/mL (≈ 0.173 µM) | 0.25 µg/mL (≈ 0.347 µM) | 0.06 µg/mL (≈ 0.0832 µM) | 0.25 µg/mL (≈ 0.347 µM) | 0.25 µg/mL (≈ 0.347 µM)
CC[C@H]1OC(=O)[C@H](C)C(=O)[C@H](C)[C@@H](O[C@@H]2O[C@H](C)C[C@H](N(C)C)[C@H]2O)[C@](C)(OC)C[C@@H](C)/C(=N\OC/C=C/c2ccc(OC)cc2)[C@H](C)[C@@H](O)[C@]1(C)O | 64 µg/mL (≈ 85.5 µM) | 2 µg/mL (≈ 2.67 µM) | 128 µg/mL (≈ 171 µM) | 126 µg/mL (≈ 168 µM) | 2 µg/mL (≈ 2.67 µM) | 2 µg/mL (≈ 2.67 µM) | 1 µg/mL (≈ 1.34 µM) | 1 µg/mL (≈ 1.34 µM) | 0.5 µg/mL (≈ 0.668 µM) | 0.5 µg/mL (≈ 0.668 µM) | 0.5 µg/mL (≈ 0.668 µM) | 0.25 µg/mL (≈ 0.334 µM) | 0.25 µg/mL (≈ 0.334 µM) | 0.5 µg/mL (≈ 0.668 µM) | 0.25 µg/mL (≈ 0.334 µM) | 0.5 µg/mL (≈ 0.668 µM) | 0.5 µg/mL (≈ 0.668 µM)
